Calls of active or inactive are those of the source. No cut-off for these calls is given here.
How the values were obtained:
[1] = Inhibition of Influenza A virus (A/Duck/Guangdong/674/2014(H5N6)) Neuraminidase N6 preincubated for 10 mins followed by MUNANA substrate addition and measured after 40 mins by fluorescence method
[2] = tested on: Influenza A virus; assay: Antiviral activity against Influenza A virus (A/Duck/Guangdong/674/2014(H5N6)) infected in chicken embryo fibroblasts assessed as protection against virus-induced cytopathic effect incubated for 48 hrs by CCK8 assay; format: functional, organism-based
[3] = Cytotoxicity against CEF after 48 hrs by CCK8 assay; design: species or system Gallus gallus; conditions: chicken, CEF cells
Summary of the method: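 Uninfected chicken embryo fibroblasts are given compound, serially diluted 3-fold in DMEM with 1% FBS from a DMSO stock, at 37 °C and 5% CO2 for 48 h. Viability is read as A450 after 90 min with CCK-8 at 37 °C. CC50 is derived as for EC50.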

[4] = tested on: Influenza A virus; assay: Antiviral activity against Influenza A virus (A/Chicken/Hebei/LZF/2014(H5N2)) infected in chicken embryonated eggs assessed as chicken embryo survival at 10 mM incubated with virus for 1 hr followed by inoculation and measured after 72 hrs relative to control; format: functional
[5] = tested on: Influenza A virus; assay: Antiviral activity against Influenza A virus (A/Chicken/Hebei/LZF/2014(H5N2)) infected in chicken embryo fibroblasts assessed as protection against virus-induced cytopathic effect incubated for 48 hrs by CCK8 assay; format: functional, organism-based
[6] = tested on: Influenza A virus; assay: Antiviral activity against Influenza A virus (A/Chicken/China/415/2013 (H9N2)) infected in chicken embryonated eggs assessed as chicken embryo survival at 10 to 0.625 mM incubated with virus for 1 hr followed by inoculation and measured after 72 hrs relative to control; format: functional
[7] = tested on: Influenza A virus; assay: Antiviral activity against Influenza A virus (A/goose/Guangdong/SH7/2013(H5N1)) infected in chicken embryo fibroblasts assessed as protection against virus-induced cytopathic effect incubated for 48 hrs by CCK8 assay; format: functional, organism-based
[8] = tested on: Influenza A virus; assay: Antiviral activity against Influenza A virus (A/Chicken/Hebei/LZF/2014(H5N2)) infected in chicken embryonated eggs assessed as protection against virus-induced chicken embryo death at 2.5 to 0.156 mM incubated with virus for 1 hr followed by inoculation and measured after 72 hrs; format: functional, organism-based
[9] = tested on: Influenza A virus; assay: Antiviral activity against Influenza A virus (A/Chicken/China/415/2013 (H9N2)) infected in chicken embryonated eggs assessed as chicken embryo survival at 10 to 0.156 mM incubated with virus for 1 hr followed by inoculation and measured after 72 hrs relative to control; format: functional

| SMILES | IC50 [1] [µM] | also measured |
| --- | --- | --- |
| CCC(CC)O[C@@H]1C=C(C(=O)O)C[C@H](N)[C@H]1NC(C)=O [OSELTAMIVIR CARBOXYLATE] | 0.018 | EC50 [2]: 0.43 µM; CC50 at 48 h [3]: > 1000 µM; Activity [4]: 80%; EC50 [5]: 0.18 µM; Activity [6]: >80%; EC50 [7]: 0.22 µM; Activity [8]: inactive |
| CCC(CC)O[C@@H]1C=C(C(=O)NCc2cn(Cc3cccc([N+](=O)[O-])c3)nn2)C[C@H](N)[C@H]1NC(C)=O | 2.85 | – |
| CCC(CC)O[C@@H]1C=C(C(=O)NCc2cn(Cc3ccc([N+](=O)[O-])cc3)nn2)C[C@H](N)[C@H]1NC(C)=O | 1.17 | – |
| CCC(CC)O[C@@H]1C=C(C(=O)NCc2cn(CC(=O)N3CCOCC3)nn2)C[C@H](N)[C@H]1NC(C)=O | 0.79 | EC50 [2]: 3.78 µM; CC50 at 48 h [3]: > 1000 µM; EC50 [5]: 1 µM; EC50 [7]: 3.1 µM |
| CCC(CC)O[C@@H]1C=C(C(=O)NC(C)(C)c2cn(Cc3ccc(Br)cc3)nn2)C[C@H](N)[C@H]1NC(C)=O | > 10 | – |
| CCC(CC)O[C@@H]1C=C(C(=O)NCc2cn(CCc3ccccc3)nn2)C[C@H](N)[C@H]1NC(C)=O | 0.57 | – |
| CCC(CC)O[C@@H]1C=C(C(=O)NCc2cn(C3CCCCC3)nn2)C[C@H](N)[C@H]1NC(C)=O | 2.01 | – |
| CCC(CC)O[C@@H]1C=C(C(=O)NCc2cn(Cc3ccccc3Br)nn2)C[C@H](N)[C@H]1NC(C)=O | > 10 | – |
| CCC(CC)O[C@@H]1C=C(C(=O)NCc2cn(Cc3ccc(C)cc3)nn2)C[C@H](N)[C@H]1NC(C)=O | 5.5 | – |
| CCC(CC)O[C@@H]1C=C(C(=O)NCCc2cn(Cc3ccc([N+](=O)[O-])cc3)nn2)C[C@H](N)[C@H]1NC(C)=O | 7.6 | – |
| CCC(CC)O[C@@H]1C=C(C(=O)NCc2cn(Cc3ccccc3[N+](=O)[O-])nn2)C[C@H](N)[C@H]1NC(C)=O | > 10 | – |
| CCC(CC)O[C@@H]1C=C(C(=O)NCc2cn(CC(=O)N3CCCC3)nn2)C[C@H](N)[C@H]1NC(C)=O | 1.4 | – |
| CCC(CC)O[C@@H]1C=C(C(=O)NCCc2cn(Cc3ccc(Br)cc3)nn2)C[C@H](N)[C@H]1NC(C)=O | > 10 | – |
| CCC(CC)O[C@@H]1C=C(C(=O)NC(C)(C)c2cn([C@H]3C[C@H](n4cc(C)c(=O)[nH]c4=O)O[C@@H]3CO)nn2)C[C@H](N)[C@H]1NC(C)=O | 0.58 | EC50 [2]: > 20 µM; CC50 at 48 h [3]: > 1000 µM; EC50 [5]: 0.53 µM; EC50 [7]: 6.28 µM |
| CCC(CC)O[C@@H]1C=C(C(=O)NCc2cn(CSc3ccccc3)nn2)C[C@H](N)[C@H]1NC(C)=O | 4.59 | – |
| CCC(CC)O[C@@H]1C=C(C(=O)NCc2cn(Cc3ccc(Cl)c(F)c3)nn2)C[C@H](N)[C@H]1NC(C)=O | 2.8 | – |
| CCC(CC)O[C@@H]1C=C(C(=O)NCCc2cn([C@H]3C[C@H](n4cc(C)c(=O)[nH]c4=O)O[C@@H]3CO)nn2)C[C@H](N)[C@H]1NC(C)=O | > 10 | – |
| CCC(CC)O[C@@H]1C=C(C(=O)NCc2cn(CCc3ccc(Br)cc3)nn2)C[C@H](N)[C@H]1NC(C)=O | 6.34 | – |
| CCC(CC)O[C@@H]1C=C(C(=O)NCc2cn(Cc3cccc(Cl)c3)nn2)C[C@H](N)[C@H]1NC(C)=O | 2.56 | – |
| CCC(CC)O[C@@H]1C=C(C(=O)NCc2cn(Cc3ccc(-c4ccccc4)cc3)nn2)C[C@H](N)[C@H]1NC(C)=O | 2.2 | – |
| CCC(CC)O[C@@H]1C=C(C(=O)NCc2cn([C@H]3C[C@H](n4cc(C)c(=O)[nH]c4=O)O[C@@H]3CO)nn2)C[C@H](N)[C@H]1NC(C)=O | 0.29 | – |
| CCC(CC)O[C@@H]1C=C(C(=O)NCc2cn(Cc3ccccc3)nn2)C[C@H](N)[C@H]1NC(C)=O | 1 | – |
| CCC(CC)O[C@@H]1C=C(C(=O)NCc2cn(Cc3cccc(F)c3)nn2)C[C@H](N)[C@H]1NC(C)=O | 2 | – |
| CCC(CC)O[C@@H]1C=C(C(=O)NCc2cn(Cc3ccc(Br)cc3)nn2)C[C@H](N)[C@H]1NC(C)=O | 0.16 | EC50 [2]: 2.8 µM; CC50 at 48 h [3]: > 1000 µM; Activity [4]: 20%; EC50 [5]: 0.43 µM; EC50 [7]: 2.45 µM; Activity [9]: >80%; Activity [8]: inactive |
| CCC(CC)O[C@@H]1C=C(C(=O)NCc2cn(Cc3ccc(F)cc3)nn2)C[C@H](N)[C@H]1NC(C)=O | 3.2 | – |
| CCC(CC)O[C@@H]1C=C(C(=O)NCc2cn(Cc3ccccc3Cl)nn2)C[C@H](N)[C@H]1NC(C)=O | 0.13 | EC50 [2]: 8.6 µM; CC50 at 48 h [3]: > 1000 µM; EC50 [5]: 0.47 µM; EC50 [7]: 3.32 µM |
| CCC(CC)O[C@@H]1C=C(C(=O)NC(C)(C)c2cn(Cc3ccc([N+](=O)[O-])cc3)nn2)C[C@H](N)[C@H]1NC(C)=O | > 10 | – |
